# High-throughput results deposited in PubChem BioAssay by Sanford-Burnham Center for Chemical Genomics.
# STEP block: STEP phosphatase inhibitors, primary screen, biochemical, fluorescence intensity, uHTS | AID 588621, 2011 | inhibition, % at 20 µM | recombinant STEP, OMFP fluorogenic substrate | 0.25% of 360,000 active | Tyrosine-protein phosphatase non-receptor type 5 (Homo sapiens), P54829;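 active = inhibition at 20 µM, scaled per plate between control wells, above about 37%, limit read from the data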;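 also: 0% = DMSO with enzyme and substrate and 100% = substrate only without enzyme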
#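 Measure: Control-normalized % inhibition with plate pattern correction | Test system: STEP phosphatase, cell-free reaction | Medium: pH 6.0 Bis-Tris with DTT and Tween 20 | Technique: Fluorescence, 480/540 nm | Times: Reaction 20 min, ambient temperature | Doses: Single compound dose of 20 µM, 1% DMSO final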
# Scp1 inh: Scp-1 phosphatase inhibitors, primary screen, biochemical, colorimetric, uHTS; Carboxy-terminal domain RNA polymerase II polypeptide A small phosphatase 1 (Homo …; Recombinant Scp1, phosphopeptide, malachite green phosphate absorbance; inhibition, % at 20 µM; 0.88% of 340,000 active; AID 493091, 2011;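 active = inhibition above about 50% at 20 µM, limit read from the data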;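 also: plate controls were DMSO wells with enzyme for no effect and wells lacking enzyme for full effect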
# Target sequence (Q9GZU7 76-261 limits assumed): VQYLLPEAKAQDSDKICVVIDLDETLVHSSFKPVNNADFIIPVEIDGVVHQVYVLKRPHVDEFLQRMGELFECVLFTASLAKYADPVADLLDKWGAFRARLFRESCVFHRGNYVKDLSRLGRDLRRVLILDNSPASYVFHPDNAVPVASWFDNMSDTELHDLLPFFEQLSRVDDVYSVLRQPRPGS
#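 Material – SCP-1 phosphatase catalytic domain, residues 76-261 · Buffer or medium – Acidic Tris acetate buffer with magnesium and detergent · Also added – Phospho 17-mer peptide substrate · Compound – single 20 µM dose, 1% DMSO · Times – 45 min room-temperature reaction, 5 min colour, 30 min stabiliser · Technique – Phosphate-binding colour reagent, absorbance read at 630 nm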
# LMPTP block: LMPTP phosphatase inhibitors, primary screen, biochemical, fluorescence intensity, uHTS | 0.22% of 360,000 active | inhibition, % at 20 µM | AID 651560, 2012 | recombinant LMPTP-A, OMFP fluorogenic substrate;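 active = compounds that cut the enzyme signal by at least half of the control window in the single-dose screen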;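 also: plate controls were DMSO wells with enzyme plus substrate for no effect and substrate without enzyme for full effect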
# Target sequence (P24666 whole entry, looked up): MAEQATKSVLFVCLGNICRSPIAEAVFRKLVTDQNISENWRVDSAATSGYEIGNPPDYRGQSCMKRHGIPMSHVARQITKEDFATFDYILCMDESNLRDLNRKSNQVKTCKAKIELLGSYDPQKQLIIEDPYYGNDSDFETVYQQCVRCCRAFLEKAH
#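 Assay system: LMPTP-A, protein tyrosine phosphatase of low molecular weight / Medium: pH 6.0 Bis-Tris buffer with DTT and Triton X-100 / Schedule: 50 min enzyme reaction at room temperature, protected from light / Measured by: endpoint fluorescence intensity from OMFP dephosphorylation / Read-out basis: % inhibition relative to no-enzyme and uninhibited control wells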
# FAS-TE inh: FAS thioesterase domain inhibitors, primary screen, biochemical, fluorescence intensity, uHTS. Fatty acid synthase (Homo sapiens), P49327. recombinant FAS-TE, OMFH fluorogenic substrate, fluorescence endpoint. inhibition, % at 15 µM. 0.67% of 360,000 active;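 active = compounds whose normalised, plate-corrected inhibition of enzyme fluorescence in the single-dose primary screen is 50% or more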;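 also: 0% = DMSO with enzyme and 100% = substrate without enzyme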
# SUMO1 PPI mod: modulators of SUMO1 protein-protein interactions, primary screen, biochemical, uHTS. SUMO1 binding to a labelled peptide, TR-FRET, 1 h. inhibition, % at 20 µM. 0.33% of 360,000 active. AID 602429, 2012; in the data active = inhibition above about 37%
# Target sequence (P63165 whole entry, looked up): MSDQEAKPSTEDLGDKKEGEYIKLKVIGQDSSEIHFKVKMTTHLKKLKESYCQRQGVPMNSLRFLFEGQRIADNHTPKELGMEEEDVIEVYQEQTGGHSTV
# Scp1 confirm: Scp-1 phosphatase inhibitors, retest, confirmation, biochemical, colorimetric, single concentration; shares compounds with Scp1 inh; recombinant SCP-1 catalytic domain, phosphate release, malachite green absorbance; inhibition, % at 20 µM; 61% of 2,500 active; AID 540281, 2011;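 also: plate controls were DMSO with enzyme for no effect and buffer wells lacking enzyme for full effect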
# MG interference: colorimetric readout interference by compounds, confirmation, artefact control for Scp-1 inhibitor project, biochemical, single concentration; Colorimetric interference counterscreen, malachite green absorbance 630 nm; shares compounds with Scp1 inh; AID 540313, 2011; 2,500 tested, under 10 active; apparent inhibition (interference), % at 20 µM;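 also: compounds added after enzyme reaction finished so only phosphate colour detection is probed; plate controls were DMSO wells with completed Scp-1 reaction for no effect and substrate wells lacking enzyme for full effect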
# Scp-1 Tm shift: Scp-1 binding by thermal shift, confirmation, orthogonal assay for Scp-1 inhibitor project, biophysical, differential scanning fluorimetry; shares compounds with Scp1 inh; Recombinant SCP1, Sypro Orange thermal shift Tm; 25% of 1,500 active; thermal shift relative to vanadate control, % at 40 µM;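 active = substances whose mean melting-temperature shift, as a percentage of the reference inhibitor's shift, reaches about 5.3%, limit read from the data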;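 also: 0% = Tm of DMSO wells and 100% = Tm with sodium orthovanadate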
# * hit, by the source's call; . = no result shown. An excerpt weighted towards active compounds, which were near 1.9% of everything screened.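 The calls were made as follows, unless noted: active = inhibition of at least 30% at 20 µM; inactive = the rest.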
SMILES,STEP block,Scp1 inh,LMPTP block,FAS-TE inh,SUMO1 PPI mod,Scp1 confirm,MG interference,others
Cc1ccc(C(=O)C2=C(O)C(=O)N(Cc3ccco3)C2c2ccc(N(C)C)cc2)o1 (configuration not stated),1,7,1,4,-3,.,.,
Cn1c(NC(=O)/C=C/c2ccccc2)cc(=O)n(C)c1=O,-1,-43,-2,-8,-26,-7,-9,
CC1=NN(c2nc(-c3ccc(C)cc3)cs2)C(=O)C1N=Nc1ccccc1O (configuration not stated),2,58*,2,16,20,71*,-18,Scp-1 Tm shift=7.4*
O=C(NCCOc1ccccc1)C1C(=O)Nc2ccccc2C(=O)N1C1CCCCC1 (configuration not stated),.,.,0,.,-1,.,.,
COc1ccc2c(c1)[C@H]1[C@H](CO2)[C@H](c2ccccc2)[C@]2(C)C(=O)Nc3ccc(C)cc3C(=O)N12,0,-8,1,44,0,.,.,
Clc1nc(Cl)nc(-c2cn(-c3ccccc3)c3ccccc23)n1,.,91*,.,.,.,72*,-15,Scp-1 Tm shift=-25
CC(C)(C)c1ccc2c(c1)OC(C(=O)N/N=C/c1ccc([N+](=O)[O-])o1)CO2 (configuration not stated),11,108*,5,42,-17,64*,-13,Scp-1 Tm shift=4
O=C(O)c1ccc(Oc2ccc(S(=O)(=O)c3ccc(C(=O)O)c(C(=O)O)c3)cc2)cc1,14,54*,0,-6,0,41*,-25,Scp-1 Tm shift=-10
COc1ccc([N+](=O)[O-])cc1NC(=O)COC(=O)c1ccccc1C(=O)c1ccccc1,-4,-2,0,28,-12,.,.,
O=C(O)C1C2C=CC(C2)C1C(=O)Nc1ccccc1Br (configuration not stated),44*,69*,2,-3,26,58*,-15,Scp-1 Tm shift=-26
Cc1ccc(S(=O)(=O)NCCSCc2ccco2)cc1,2,2,0,-1,-4,.,.,
CC1(C)CC(N2CCCC2)=CC(=[N+]2CCCC2)C1,-2,100*,-1,-11,2,92*,-11,Scp-1 Tm shift=-20
Cc1ccc(C(=O)NCC(=O)Nc2ccncc2)s1,-2,-5,1,-4,-5,.,.,
O=C(CCS(=O)(=O)c1ccc(Br)cc1)N1CCCCCC1,3,79*,0,-5,43*,66*,-15,Scp-1 Tm shift=-4
Cc1cccc(CNC(=O)C2CCC(=O)N(CCc3cccc(F)c3)C2)n1 (configuration not stated),0,0,-1,-9,6,.,.,
COc1ccc(S(=O)(=O)NNC(=O)Cc2csc(C)n2)cc1[N+](=O)[O-],6,60*,29,-5,-6,64*,-6,Scp-1 Tm shift=-11
CCc1nc(N)nc(N)c1-c1ccc(NCCN)c([N+](=O)[O-])c1,-2,-8,.,-6,-47,.,.,
Cc1cc(CNC[C@H]2O[C@@H](n3cnc4c(N)ncnc43)[C@H](O)[C@@H]2O)no1,-2,.,-3,-10,-2,.,.,
COc1ccc(-c2csc(C(NC(C)=O)c3cccc(F)c3)n2)cc1 (configuration not stated),4,.,0,1,-1,.,.,
O=C(CCCN1C(=O)/C(=C\c2ccccc2)SC1=S)Nc1cccc(C(=O)O)c1,-1,-7,1,4,-24,.,.,
Cc1noc(C)c1NC(=O)N(C)C[C@H]1Oc2c(cccc2N(C)C)C(=O)N([C@H](C)CO)C[C@@H]1C,-4,74*,-1,-12,1,17,2,
C[C@H](CO)N1C[C@H](C)[C@@H](CN(C)C(=O)Nc2ccccc2)Oc2ccc(NC(=O)c3ccncc3)cc2C1=O,1,75*,0,-13,-3,18,-15,
COC(=O)CCCn1cc(CN2CC(N3CCN(CCN(C)C)CC3)CS2(=O)=O)nn1 (configuration not stated),.,.,-8,-8,-16,.,.,
CC1(C(=O)Nc2cccc3ccccc23)CCN1C(=O)Cc1ccc(Cl)cc1Cl (configuration not stated),3,.,6,22,-4,.,.,
COC(=O)C1(C)COP(=O)(Nc2ccc(OC)cc2)OC1 (configuration not stated),2,.,-1,-3,4,.,.,
SMILES,STEP block,Scp1 inh,LMPTP block,FAS-TE inh,SUMO1 PPI mod,Scp1 confirm,MG interference,others
COC(=O)CNC(=O)c1c(-c2c(Cl)cccc2Cl)noc1C,-6,55*,0,-5,2,-10,-12,
Cc1cc(C)cc(Nc2ncc3c(n2)CC(c2ccco2)CC3=O)c1 (configuration not stated),3,0,20,7,-4,.,.,
C[n+]1c(-c2ccccc2)cc2c(=Cc3ccccc3)c3ccccc3n21,8,24,23,20,-50,.,.,
O=C(O)c1ccc(CSc2n[nH]c(-c3ccco3)n2)cc1,13,52*,-1,-7,23,32*,-15,Scp-1 Tm shift=-2
Cc1ccc(NC(=S)N(CCC(C)C)C(C)c2ccncc2)c(Cl)c1 (configuration not stated),2,-2,0,1,-2,.,.,
O=C(O)c1cccc(-n2cccc2/C=C2\SC(=O)N(Cc3ccccc3F)C2=O)c1,11,93*,8,-28,-5,81*,-24,Scp-1 Tm shift=-6
CCCNC(=O)C1(C)CCN(CCOc2ccc(Cl)cc2)C1 (configuration not stated),-2,.,1,-7,1,.,.,
O=C(COC(=O)C1CCN(S(=O)(=O)c2cc([N+](=O)[O-])ccc2Cl)CC1)Nc1ncc(Cl)cc1Cl,22,68*,10,16,11,58*,-10,Scp-1 Tm shift=14*
COC(=O)c1c(NC(=O)COC(=O)[C@@H](NS(=O)(=O)c2cccc(Cl)c2)C(C)C)sc2c1CCC2,0,-12,2,21,-2,.,.,
C=CCSc1nnc2c(n1)OC=Nc1ccccc1-2,2,2,-2,-2,-5,.,.,
CC[N+]1(CC(O)COC2CC(C)CC(C)(C)C2)CCOCC1 (configuration not stated),-4,105*,-1,-8,-1,91*,-11,Scp-1 Tm shift=-10
Cc1ccc(C(=O)NN2CC(O)=C(c3nc(-c4cccc([N+](=O)[O-])c4)cs3)C2=N)cc1,20,75*,13,1,1,43*,-7,Scp-1 Tm shift=6.1*
